Active and inactive are the calls of the source. The rule behind the calls is not given here.
How the values were obtained:
[1] = target: T1, Muscarinic acetylcholine receptor M2 (Homo sapiens, UniProt P08172); test: Displacement of [3H]N-methylscopolamine from human muscarinic M2 receptor expressed in CHO cells after 120 mins by scintillation counting; assay type: cell-based
T1 sequence (P08172 whole entry): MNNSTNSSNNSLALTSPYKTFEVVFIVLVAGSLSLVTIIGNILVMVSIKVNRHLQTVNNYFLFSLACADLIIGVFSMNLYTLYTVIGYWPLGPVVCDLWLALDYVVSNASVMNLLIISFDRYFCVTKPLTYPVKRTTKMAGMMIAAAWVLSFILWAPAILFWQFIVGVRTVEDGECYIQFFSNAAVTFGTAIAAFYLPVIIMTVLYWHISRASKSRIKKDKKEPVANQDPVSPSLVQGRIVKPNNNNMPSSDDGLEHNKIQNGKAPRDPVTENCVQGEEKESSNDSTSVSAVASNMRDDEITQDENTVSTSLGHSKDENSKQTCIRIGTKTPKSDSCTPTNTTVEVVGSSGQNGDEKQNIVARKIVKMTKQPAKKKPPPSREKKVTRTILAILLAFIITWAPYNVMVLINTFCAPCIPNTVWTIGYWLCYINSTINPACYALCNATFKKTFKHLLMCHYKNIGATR

[2] = target: T2, Muscarinic acetylcholine receptor M5 (Homo sapiens, UniProt P08912); test: Displacement of [3H]N-methylscopolamine from human muscarinic M5 receptor expressed in CHO cells after 120 mins by scintillation counting; assay type: cell-based
T2 sequence (P08912 whole entry): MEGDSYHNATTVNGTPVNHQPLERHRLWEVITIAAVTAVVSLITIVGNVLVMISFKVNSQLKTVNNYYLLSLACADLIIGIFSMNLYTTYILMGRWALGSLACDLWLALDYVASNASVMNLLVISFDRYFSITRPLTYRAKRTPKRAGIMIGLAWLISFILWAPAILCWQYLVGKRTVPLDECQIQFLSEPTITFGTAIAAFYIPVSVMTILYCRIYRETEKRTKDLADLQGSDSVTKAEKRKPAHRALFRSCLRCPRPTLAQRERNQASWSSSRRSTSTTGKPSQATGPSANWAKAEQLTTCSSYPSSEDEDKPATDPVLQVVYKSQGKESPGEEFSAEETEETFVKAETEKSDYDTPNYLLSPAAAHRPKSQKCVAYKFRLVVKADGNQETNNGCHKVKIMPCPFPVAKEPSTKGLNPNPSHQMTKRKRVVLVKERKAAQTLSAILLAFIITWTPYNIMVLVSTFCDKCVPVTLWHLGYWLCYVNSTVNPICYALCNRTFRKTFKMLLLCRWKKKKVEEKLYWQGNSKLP

[3] = Antagonist activity at muscarinic M2 receptor in guinea pig left atrium assessed as dissociation constant after 45 mins; assay type: functional, Cavia porcellus, Cardiac atrium
In short: (§1)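 Isolated guinea pig tissues: left atrium (M2), ileum (M3) and lung strips (putative M4). Antagonist dissociation constants were calculated by the Furchgott method and reported as pKB, as mean ± SEM of four to six independent experiments. Agonist reference for the tissue responses was bethanechol.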

Cavia porcellus [4] = species on record: Cavia porcellus; test: Intrinsic activity at muscarinic M2 receptor in guinea pig left atrium after 45 mins relative to bethanechol; assay type: tissue-based; settings: Cardiac atrium
In short: (§2)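 Guinea pig left atrium (M2) and ileum (M3) preparations. Intrinsic activity is the ratio of the compound's maximum response to the maximum response of bethanechol in that tissue. The pD2 is the −log of the agonist concentration giving 50% of the maximum response attainable in the tissue.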

[5] = Antagonist activity at muscarinic M3 receptor in guinea pig ileum assessed as dissociation constant after 45 mins; assay type: functional, Cavia porcellus; in short: as §1
Cavia porcellus [6] = species on record: Cavia porcellus; test: Intrinsic activity at muscarinic M3 receptor in guinea pig ileum after 45 mins relative to bethanechol; assay type: tissue-based; in short: as §2
[7] = Antagonist activity at muscarinic M4 receptor in guinea pig lung strips assessed as dissociation constant after 45 mins; assay type: functional, Cavia porcellus; in short: as §1
[8] = Antagonist activity at muscarinic M1 receptor in rabbit vas deferens assessed as dissociation constant after 45 mins; assay type: functional, Oryctolagus cuniculus
Rattus norvegicus [9] = test: Cardiovascular toxicity in anaesthetized Wistar rat assessed as changes in mean arterial pressure at 1 ug/kg, iv; assay type: organism-based, Artery; settings: in vivo, 0.001 mg/kg
Rattus norvegicus [10] = test: Cardiovascular toxicity in anaesthetized Wistar rat assessed as changes in heart rate at 1 ug/kg, iv; assay type: organism-based; settings: in vivo, 0.001 mg/kg
Rattus norvegicus [11] = test: Reduction in volume induced contraction of iv dosed anaesthetized Wistar rat urinary bladder assessed as inhibition of AUC peaks from saline baseline; assay type: functional; settings: read-out: ID50 (the source's name)
Rattus norvegicus [12] = test: Reduction in volume induced contraction of iv dosed anaesthetized Wistar rat urinary bladder assessed as inhibition of VIBC amplitudes relative to untreated control; assay type: functional
[13] = Agonist potency at muscarinic M3 receptor in guinea pig ileum after 45 mins; assay type: functional, Cavia porcellus
In short: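 Isolated guinea pig ileum (M3) functional assay. pD2 is the −log of the agonist concentration giving 50% of the maximum response attainable in that tissue. Intrinsic activity is the ratio of the agonist's maximum response to that of bethanechol. Results are mean ± SEM of four to six independent experiments.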

[14] = target: T3, Muscarinic acetylcholine receptor M4 (Homo sapiens, UniProt P08173); test: Displacement of [3H]N-methylscopolamine from human muscarinic M4 receptor expressed in CHO cells after 120 mins by scintillation counting; assay type: cell-based
T3 sequence (P08173 whole entry): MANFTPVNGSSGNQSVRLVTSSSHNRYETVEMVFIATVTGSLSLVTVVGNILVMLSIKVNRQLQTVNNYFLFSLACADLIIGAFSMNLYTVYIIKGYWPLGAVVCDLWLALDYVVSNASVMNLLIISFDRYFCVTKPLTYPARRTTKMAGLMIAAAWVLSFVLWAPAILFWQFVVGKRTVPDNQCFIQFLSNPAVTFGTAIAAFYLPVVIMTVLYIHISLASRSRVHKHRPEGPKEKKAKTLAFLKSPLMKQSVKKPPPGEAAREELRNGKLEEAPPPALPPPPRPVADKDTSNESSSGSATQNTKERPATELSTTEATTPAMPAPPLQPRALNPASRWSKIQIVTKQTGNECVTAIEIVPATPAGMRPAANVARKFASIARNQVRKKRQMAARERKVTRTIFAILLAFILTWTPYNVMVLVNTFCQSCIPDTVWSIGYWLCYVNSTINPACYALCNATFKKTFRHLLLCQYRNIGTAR

[15] = Agonist potency at muscarinic M2 receptor in guinea pig left atrium after 45 mins; assay type: functional, Cavia porcellus, Cardiac atrium
Cavia porcellus [16] = species on record: Cavia porcellus; test: Antagonist activity at muscarinic M4 receptor in guinea pig lung strips up to 10 uM after 45 mins; assay type: functional
In short: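 Guinea pig lung strips (putative M4) were tested for agonist activity and then for antagonism at concentrations up to 10 μM. Dissociation constants (pKB) were calculated by the Furchgott method from four to six independent experiments.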

Cavia porcellus [17] = species on record: Cavia porcellus

| Compound | Ki [1] [µM] | Ki [2] [µM] | pKb [3] | Intrinsic activity (Cavia porcellus [4]) | pKb [5] | Intrinsic activity (Cavia porcellus [6]) | pKb [7] | Ki [14] [µM] | also measured |
| --- | --- | --- | --- | --- | --- | --- | --- | --- | --- |
| C[N+](C)(C)C[C@H]1COCC(c2ccccc2)(c2ccccc2)O1.[I-] | 0.00282 | 0.0017 | 7.31 | 0 | 8.52 | 0 | 6.7 | – | pKb [8]: 8.86; Activity (Rattus norvegicus [9]): -12%; Activity (Rattus norvegicus [10]): 5%; ED50 (Rattus norvegicus [11]): 0.201 mg/kg; Imax (Rattus norvegicus [12]): 96% |
| C[N+](C)(C)C[C@@H]1COCC(c2ccccc2)(c2ccccc2)O1.[I-] | 0.0331 | 0.107 | 6.67 | 0 | – | 0 | 6.62 | – | – |
| CN(C)C[C@H]1COCC(c2ccccc2)(c2ccccc2)O1.O=C(O)C(=O)O | 0.00977 | 0.00182 | 7.63 | 0 | – | 0 | 6.94 | – | – |
| CN(C)C[C@@H]1COCC(c2ccccc2)(c2ccccc2)O1.O=C(O)C(=O)O | 0.0955 | 0.0813 | 7 | 0 | – | 0 | – | – | – |
| CN(C)C[C@@H]1COC(c2ccccc2)(c2ccccc2)O1.O=C(O)C(=O)O | – | – | 7.11 | – | 6.38 | – | – | – | – |
| C[C@H]1COC[C@@H](C[N+](C)(C)C)O1.[I-] | – | – | – | 1 | – | 1 | – | – | pD2 [13]: 7.34 |
| C[N+](C)(C)CC1COCC(c2ccccc2)(c2ccccc2)O1.[I-] (racemic) | 0.00575 | 0.00437 | 8.21 | 0 | 8.34 | 0 | 7.77 | – | – |
| CN(C)CC1COCC(c2ccccc2)(c2ccccc2)O1.O=C(O)C(=O)O (racemic) | 0.0166 | 0.00537 | 6.95 | 0 | 8.24 | 0 | 7.02 | – | pKb [8]: 7.86; Activity (Rattus norvegicus [9]): -18%; Activity (Rattus norvegicus [10]): 4%; ED50 (Rattus norvegicus [11]): 0.134 mg/kg; Imax (Rattus norvegicus [12]): 72% |
| CC[C@H]1COC[C@@H](C[N+](C)(C)C)O1.[I-] (relative stereo) | 6.31 | 26.3 | – | 1 | – | 1 | – | 25.1 | pD2 [15]: 5.62; pD2 [13]: 4.82; Activity (Cavia porcellus [16]): inactive; pD2 (Cavia porcellus [17]): inactive |
| CC[C@@H]1COC[C@@H](C[N+](C)(C)C)O1.[I-] (relative stereo) | 18.2 | > 100 | – | 0.7 | – | 1 | – | > 100 | pD2 [15]: 5.45; pD2 [13]: 5.19; Activity (Cavia porcellus [16]): inactive; pD2 (Cavia porcellus [17]): inactive |
| C[N+](C)(C)C[C@@H]1COC[C@H](c2ccccc2)O1.[I-] (relative stereo) | – | – | 5.56 | 0 | – | 0 | 5.24 | 12.3 | – |
| C[N+](C)(C)C[C@@H]1COC[C@@H](c2ccccc2)O1.[I-] (relative stereo) | – | – | 5.14 | 0 | <5 | 0 | <5 | 29.5 | – |
| C[N+](C)(C)C[C@@H]1COC[C@H](C(c2ccccc2)c2ccccc2)O1 (relative stereo) | 28.2 | 7.59 | – | – | – | – | – | 11.2 | – |
| C[N+](C)(C)C[C@@H]1COC[C@@H](C(c2ccccc2)c2ccccc2)O1 (relative stereo) | 79.4 | 31.6 | – | – | – | – | – | 17 | – |
| C[N+]1(C)CCC(OC(=O)C(c2ccccc2)c2ccccc2)CC1.[I-] [4-DAMP] | – | – | 8 | – | 9.02 | – | 9.4 | – | – |
| COc1ccccc1CNCCCCCCNCCCCCCCCNCCCCCCNCc1ccccc1OC [METHOCTRAMINE] | – | – | 7.8 | – | 6.3 | – | 7.6 | – | – |
| CCN(CC)CC#CCOC(=O)C(O)(c1ccccc1)C1CCCCC1 (stereo not given) [OXYBUTYNIN] | – | – | – | 0 | – | 0 | – | – | Activity (Rattus norvegicus [9]): 20%; Activity (Rattus norvegicus [10]): 7%; ED50 (Rattus norvegicus [11]): 0.347 mg/kg; Imax (Rattus norvegicus [12]): 75% |

Reference: ChEMBL document CHEMBL2040723, “1,4-dioxane, a suitable scaffold for the development of novel M₃ muscarinic receptor antagonists” (J Med Chem, 2012)
